For data set [1], the system named is HT-29 human colon cancer cell line. In words: Cytotoxic activity against the HT-29 cell line. Format: cell-based. Particulars: for Cytotoxicity ED50: HT-29 cells.
Another data set concerns the target NF-κB p65 (RelA) subunit (Homo sapiens, UniProt Q04206). In words: Enzyme-based ELISA NF-κB. Format: biochemical.
For the next data set, the system named is HT-29 human cancer cells. In words: In vivo hollow fiber assay, HT-29. Also on record: species or system human cells in host mice. As to conditions: HT29, ip administration, 0.5 to 10 mg per kg per day for four days. The gist of the method:
(§1)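 Murine hollow fiber model following an NCI procedure, with human cancer cells (HT-29, LNCaP, MCF-7) held in fibers. Test compound given ip at 0.5 to 10 mg/kg per day for four days, in 5% EtOH plus 5% Tween 80 in physiologic saline. Paclitaxel positive control at 2.0 mg/kg per day for four days.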

In data set [2] the test system is LNCaP (hormone-dependent human prostate cancer). In words: In vivo hollow fiber assay, LNCaP. Also on record: species or system human cells in host mice. Particulars: ip administration, 0.5 to 10 mg per kg per day for four days. The gist of the method: as §1
In data set [3] the test system is MCF-7 (human breast cancer). In words: In vivo hollow fiber assay, MCF-7. As to conditions: MCF-7, ip administration, 0.5 to 10 mg per kg per day for four days. Also on record: species or system human cells in host mice. The method in brief:
as §1

Data set [4] can be described thus: Body weight of host mice in the hollow fiber assay. Format: in vivo. Particulars: highest two doses (10 and 5 mg/kg/day), ip, over the course of the study. The method in brief: as §1
A short description of data set [5]: Stability in solvents at room temperature. Format: physicochemical. Particulars: kept in CDCl3 or deuteriobenzene at room temperature; [2+2] addition.
Data set [6] has as its system P-388 lymphocytic murine leukemia. Particulars: ref Herz et al., 1981; cited from earlier work.

NF-κB p65 (RelA) subunit, sequence (Q04206 whole entry, species assumed): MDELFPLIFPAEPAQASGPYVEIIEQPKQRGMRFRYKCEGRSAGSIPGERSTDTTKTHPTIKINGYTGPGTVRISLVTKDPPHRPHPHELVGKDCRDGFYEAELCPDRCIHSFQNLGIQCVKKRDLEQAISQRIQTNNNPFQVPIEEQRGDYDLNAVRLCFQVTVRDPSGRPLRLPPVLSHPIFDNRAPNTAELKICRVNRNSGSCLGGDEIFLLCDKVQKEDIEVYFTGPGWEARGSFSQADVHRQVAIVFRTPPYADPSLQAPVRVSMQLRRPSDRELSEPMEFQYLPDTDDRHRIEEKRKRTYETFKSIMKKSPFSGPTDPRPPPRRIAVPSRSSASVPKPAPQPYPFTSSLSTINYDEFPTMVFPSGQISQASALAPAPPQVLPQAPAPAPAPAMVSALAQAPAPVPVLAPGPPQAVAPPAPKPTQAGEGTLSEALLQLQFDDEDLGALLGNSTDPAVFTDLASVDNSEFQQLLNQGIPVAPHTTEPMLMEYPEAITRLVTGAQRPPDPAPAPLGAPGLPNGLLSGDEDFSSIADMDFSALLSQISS

In the case of 2-epi-glaucolide E [Compound 5], the “Cytotoxicity ED50” value in data set [1] is 9.4 µM. Besides, the “NF-κB Inhibition ED50” value at NF-κB p65 (RelA) subunit is greater than 10 µM.
In the case of “2α,13-diacetoxy-4α-hydroxy-8α-methacryloyloxybourbonen-12,6α-olide [Compound 6]”, the “NF-κB Inhibition ED50” value on NF-κB p65 (RelA) subunit came out at 2.8 µM.
Regarding “8-desacyl-13-acetoxyrolandrolide-8-O-tiglate [Compound 4]”, the “Cytotoxicity ED50” value in data set [1] stood at 1.5 µM. Further, in data set [1] (tiglate instead of methacrylate on C-8), the “change of potency of the inhibitory effect on HT-29 cells relative to compound 3” value is reported as “decreased around ten times”.
As for 13-acetoxyrolandrolide [Compound 3], the “Cytotoxicity ED50” value in data set [1] worked out at 0.16 µM. The “NF-κB Inhibition ED50” value at NF-κB p65 (RelA) subunit was 7.1 µM. Also, the “inhibition of proliferation in hollow fibers” value (with HT-29 human cancer cells; in data set [2]; in data set [3]) was “no inhibition of proliferation was observed” in each case. In addition, the body weight loss entry in data set [4] is reported as “up to 20%”. For the same substance, the stability in solvents entry in data set [5] is on record as “partially transformed to compound 6”. In data set [6], the “in vivo antitumor activity” value is reported as “weak”.
